Source: ChEMBL document CHEMBL5724801, “EUbOPEN Chemogenomics Library - Multiplex” (2024)
“And” between values parts separate entries of the source, which are not always exact repeats. Equal values may be shown once.

Tested on: U2OS
Experiment: Multiplex assay against U2OS
Format: toxicity, cell-based
Settings: human
How it was run: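 Four dyes were applied at seeding to live cells: Hoechst33342, BioTracker Green Microtubule Cytoskeleton Dye, MitoTracker Red and Annexin V Alexa Fluor 680. Imaging after compound addition used a CQ1 microscope at 37°C and 5% CO2. CellPathfinder machine-learning gating then sorted cells into Hoechst high-intensity objects or normal cells, normal cells into healthy, pyknosed or fragmented nuclei, and pyknosed cells into mitotic or apoptotic, with tubulin, mitochondrial-mass and membrane-permeability phenotypes given as per cents of healthy-nucleus cells.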

[1] = 12 h, 1 µM, compound concentration 1 uM
[2] = 12 h, 10 µM, compound concentration 10 uM
[3] = 24 h, 1 µM, compound concentration 1 uM
[4] = 24 h, 10 µM, compound concentration 10 uM
[5] = 48 h, 1 µM, compound concentration 1 uM
[6] = 48 h, 10 µM, compound concentration 10 uM

CN1CCN2c3ccccc3Cc3ccccc3C2C1.Cl (stereo not drawn) [MIANSERIN HYDROCHLORIDE]
Population Apoptotic (%) [1]: 91% and 83%
Population Fragmented Nuclei (%) [1]: 35% and 16%
Population Healthy Nuclei (%) [1]: 56% and 77%
Population Hoechst High Intensity Objects (%) [1]: 3% and 1%
Population Membrane Permeable-Phenotype (%) [1]: 7% and 3%
Population Mitochondria Different-Phenotype (%) [1]: 4% and 3%
Population Mitotic Cells (%) [1]: 8% and 16%
Population Normal (%) [1]: 96% and 98%
Population Pyknosed Nuclei (%) [1]: 7% and 5%
Population Tubulin-Different-Phenotype (%) [1]: 5% and 2%
Total Cell Count [1]: 162 and 109
Population Apoptotic (%) [2]: 78% and 86%
Population Fragmented Nuclei (%) [2]: 23% and 12%
Population Healthy Nuclei (%) [2]: 68% and 77%
Population Hoechst High Intensity Objects (%) [2]: 2% and 1%
Population Membrane Permeable-Phenotype (%) [2]: 7% and 1%
Population Mitochondria Different-Phenotype (%) [2]: 3% and 2%
Population Mitotic Cells (%) [2]: 21% and 13%
Population Normal (%) [2]: 97% and 98%
Population Pyknosed Nuclei (%) [2]: 8% and 10%
Population Tubulin-Different-Phenotype (%) [2]: 4% and 0%
Total Cell Count [2]: 277 and 152
Population Apoptotic (%) [3]: 88% and 75%
Population Fragmented Nuclei (%) [3]: 34% and 23%
Population Healthy Nuclei (%) [3]: 56% and 70%
Population Hoechst High Intensity Objects (%) [3]: 1% and 2%
Population Membrane Permeable-Phenotype (%) [3]: 6% and 4%
Population Mitochondria Different-Phenotype (%) [3]: 1% and 3%
Population Mitotic Cells (%) [3]: 11% and 25%
Population Normal (%) [3]: 98% and 97%
Population Pyknosed Nuclei (%) [3]: 8% and 5%
Population Tubulin-Different-Phenotype (%) [3]: 4% and 3%
Total Cell Count [3]: 197 and 142
Population Apoptotic (%) [4]: 69% and 93%
Population Fragmented Nuclei (%) [4]: 21% and 13%
Population Healthy Nuclei (%) [4]: 68% and 77%
Population Hoechst High Intensity Objects (%) [4]: 1% and 2%
Population Membrane Permeable-Phenotype (%) [4]: 9% and 7%
Population Mitochondria Different-Phenotype (%) [4]: 2% and 3%
Population Normal (%) [4]: 98% and 97%
Population Pyknosed Nuclei (%) [4]: 10% and 8%
Population Tubulin-Different-Phenotype (%) [4]: 2%
Total Cell Count [4]: 319 and 183
Population Apoptotic (%) [5]: 78%
Population Fragmented Nuclei (%) [5]: 28% and 19%
Population Healthy Nuclei (%) [5]: 65% and 71%
Population Hoechst High Intensity Objects (%) [5]: 2% and 1%
Population Membrane Permeable-Phenotype (%) [5]: 5% and 4%
Population Mitochondria Different-Phenotype (%) [5]: 2% and 3%
Population Mitotic Cells (%) [5]: 21%
Population Normal (%) [5]: 97% and 98%
Population Pyknosed Nuclei (%) [5]: 5% and 9%
Population Tubulin-Different-Phenotype (%) [5]: 4% and 2%
Total Cell Count [5]: 269 and 206
Population Apoptotic (%) [6]: 91% and 87%
Population Fragmented Nuclei (%) [6]: 18% and 15%
Population Healthy Nuclei (%) [6]: 71% and 73%
Population Hoechst High Intensity Objects (%) [6]: 4% and 2%
Population Membrane Permeable-Phenotype (%) [6]: 4%
Population Mitochondria Different-Phenotype (%) [6]: 2% and 3%
Population Mitotic Cells (%) [6]: 8% and 12%
Population Normal (%) [6]: 95% and 97%
Population Pyknosed Nuclei (%) [6]: 9% and 11%
Population Tubulin-Different-Phenotype (%) [6]: 1% and 2%
Total Cell Count [6]: 397 and 285

CCNC1(C(N)=O)CCN(c2ncnc3c2nc(-c2ccccc2Cl)n3-c2ccc(Cl)cc2)CC1 [OTENABANT]
Population Apoptotic (%) [1]: 77% and 85%
Population Fragmented Nuclei (%) [1]: 30% and 17%
Population Healthy Nuclei (%) [1]: 60% and 74%
Population Hoechst High Intensity Objects (%) [1]: 3% and 2%
Population Membrane Permeable-Phenotype (%) [1]: 13% and 11%
Population Mitotic Cells (%) [1]: 22% and 14%
Population Normal (%) [1]: 96% and 97%
Population Pyknosed Nuclei (%) [1]: 9% and 7%
Population Tubulin-Different-Phenotype (%) [1]: 4% and 10%
Total Cell Count [1]: 254 and 93
Population Apoptotic (%) [2]: 58% and 70%
Population Fragmented Nuclei (%) [2]: 31% and 21%
Population Healthy Nuclei (%) [2]: 48% and 60%
Population Hoechst High Intensity Objects (%) [2]: 6% and 0%
Population Membrane Permeable-Phenotype (%) [2]: 81% and 65%
Population Mitochondria Different-Phenotype (%) [2]: 63% and 73%
Population Mitotic Cells (%) [2]: 41% and 30%
Population Normal (%) [2]: 93% and 99%
Population Pyknosed Nuclei (%) [2]: 19% and 18%
Population Tubulin-Different-Phenotype (%) [2]: 89% and 76%
Total Cell Count [2]: 211 and 112
Population Apoptotic (%) [3]: 79% and 80%
Population Fragmented Nuclei (%) [3]: 26% and 24%
Population Healthy Nuclei (%) [3]: 61% and 62%
Population Hoechst High Intensity Objects (%) [3]: 3% and 4%
Population Membrane Permeable-Phenotype (%) [3]: 11% and 15%
Population Mitochondria Different-Phenotype (%) [3]: 5% and 15%
Population Mitotic Cells (%) [3]: 20%
Population Normal (%) [3]: 96% and 95%
Population Pyknosed Nuclei (%) [3]: 11% and 13%
Population Tubulin-Different-Phenotype (%) [3]: 7% and 5%
Total Cell Count [3]: 308 and 120
Population Apoptotic (%) [4]: 69% and 80%
Population Fragmented Nuclei (%) [4]: 29% and 28%
Population Healthy Nuclei (%) [4]: 49% and 53%
Population Hoechst High Intensity Objects (%) [4]: 3%
Population Membrane Permeable-Phenotype (%) [4]: 55% and 47%
Population Mitochondria Different-Phenotype (%) [4]: 75% and 72%
Population Mitotic Cells (%) [4]: 30% and 20%
Population Normal (%) [4]: 96%
Population Pyknosed Nuclei (%) [4]: 20% and 18%
Population Tubulin-Different-Phenotype (%) [4]: 78% and 62%
Total Cell Count [4]: 218 and 137
Population Apoptotic (%) [5]: 86% and 52%
Population Fragmented Nuclei (%) [5]: 24% and 16%
Population Healthy Nuclei (%) [5]: 64% and 69%
Population Hoechst High Intensity Objects (%) [5]: 1% and 4%
Population Membrane Permeable-Phenotype (%) [5]: 7% and 13%
Population Mitochondria Different-Phenotype (%) [5]: 4% and 10%
Population Normal (%) [5]: 98% and 95%
Population Pyknosed Nuclei (%) [5]: 10% and 14%
Population Tubulin-Different-Phenotype (%) [5]: 3% and 9%
Population Apoptotic (%) [6]: 86% and 80%
Population Fragmented Nuclei (%) [6]: 32% and 29%
Population Healthy Nuclei (%) [6]: 43% and 45%
Population Hoechst High Intensity Objects (%) [6]: 7% and 10%
Population Membrane Permeable-Phenotype (%) [6]: 49% and 43%
Population Mitochondria Different-Phenotype (%) [6]: 55% and 66%
Population Mitotic Cells (%) [6]: 13% and 20%
Population Normal (%) [6]: 92% and 89%
Population Pyknosed Nuclei (%) [6]: 23% and 24%
Population Tubulin-Different-Phenotype (%) [6]: 51% and 49%
Total Cell Count [6]: 269 and 138

Cc1noc(C)c1-c1cnc2c(-c3ccc(C(=O)O)cc3)cn([C@@H](C)c3ccccn3)c2c1 [PLX-51107]
Population Apoptotic (%) [1]: 28.33% and 48.15%
Population Fragmented Nuclei (%) [1]: 2.1% and 1.04%
Population Healthy Nuclei (%) [1]: 85.32% and 84.97%
Population Hoechst High Intensity Objects (%) [1]: 0%
Population Membrane Permeable-Phenotype (%) [1]: 0.25% and 4.88%
Population Mitochondria Different-Phenotype (%) [1]: 0% and 5.49%
Population Mitotic Cells (%) [1]: 71.67% and 51.85%
Population Normal (%) [1]: 100%
Population Pyknosed Nuclei (%) [1]: 12.58% and 13.99%
Population Tubulin-Different-Phenotype (%) [1]: 0.74% and 3.05%
Total Cell Count [1]: 477 and 193
Population Apoptotic (%) [2]: 30.77% and 33.33%
Population Fragmented Nuclei (%) [2]: 2.92% and 1.9%
Population Healthy Nuclei (%) [2]: 82.47% and 82.91%
Population Hoechst High Intensity Objects (%) [2]: 0%
Population Membrane Permeable-Phenotype (%) [2]: 1.36% and 3.05%
Population Mitochondria Different-Phenotype (%) [2]: 0.27% and 7.63%
Population Mitotic Cells (%) [2]: 69.23% and 66.67%
Population Normal (%) [2]: 100%
Population Pyknosed Nuclei (%) [2]: 14.61% and 15.19%
Population Tubulin-Different-Phenotype (%) [2]: 1.36% and 1.53%
Total Cell Count [2]: 445 and 158
Population Apoptotic (%) [3]: 32.76% and 59.26%
Population Fragmented Nuclei (%) [3]: 3.22% and 5.11%
Population Healthy Nuclei (%) [3]: 87.88% and 85.04%
Population Hoechst High Intensity Objects (%) [3]: 0%
Population Membrane Permeable-Phenotype (%) [3]: 0.52% and 4.29%
Population Mitochondria Different-Phenotype (%) [3]: 0.35% and 3.86%
Population Mitotic Cells (%) [3]: 67.24% and 40.74%
Population Normal (%) [3]: 100%
Population Pyknosed Nuclei (%) [3]: 8.9% and 9.85%
Population Tubulin-Different-Phenotype (%) [3]: 0.52% and 2.15%
Total Cell Count [3]: 652 and 274
Population Apoptotic (%) [4]: 43.37% and 43.48%
Population Fragmented Nuclei (%) [4]: 5.51% and 6.04%
Population Healthy Nuclei (%) [4]: 79.23% and 81.32%
Population Hoechst High Intensity Objects (%) [4]: 0%
Population Membrane Permeable-Phenotype (%) [4]: 0.93% and 2.7%
Population Mitochondria Different-Phenotype (%) [4]: 0% and 4.73%
Population Mitotic Cells (%) [4]: 56.63% and 56.52%
Population Normal (%) [4]: 100%
Population Pyknosed Nuclei (%) [4]: 15.26% and 12.64%
Population Tubulin-Different-Phenotype (%) [4]: 0.46% and 0.68%
Total Cell Count [4]: 544 and 182
Population Apoptotic (%) [5]: 51.49% and 72.73%
Population Fragmented Nuclei (%) [5]: 10.29% and 4.03%
Population Healthy Nuclei (%) [5]: 80.83% and 86.62%
Population Hoechst High Intensity Objects (%) [5]: 0%
Population Membrane Permeable-Phenotype (%) [5]: 0.44% and 2.21%
Population Mitochondria Different-Phenotype (%) [5]: 0.11% and 1.47%
Population Mitotic Cells (%) [5]: 48.51% and 27.27%
Population Normal (%) [5]: 100%
Population Pyknosed Nuclei (%) [5]: 8.88% and 9.34%
Population Tubulin-Different-Phenotype (%) [5]: 0.44% and 1.47%
Total Cell Count [5]: 1137 and 471
Population Apoptotic (%) [6]: 58.54% and 60.87%
Population Fragmented Nuclei (%) [6]: 17.75% and 9.91%
Population Healthy Nuclei (%) [6]: 65.96% and 70.26%
Population Hoechst High Intensity Objects (%) [6]: 0%
Population Membrane Permeable-Phenotype (%) [6]: 0.6% and 1.84%
Population Mitochondria Different-Phenotype (%) [6]: 0% and 2.45%
Population Mitotic Cells (%) [6]: 41.46% and 39.13%
Population Normal (%) [6]: 100%
Population Pyknosed Nuclei (%) [6]: 16.29% and 19.83%
Population Tubulin-Different-Phenotype (%) [6]: 1.2% and 0.61%
